Bioassay records as filed in PubChem BioAssay.
A selection: hits, their analogues and other compounds. The true share with any hit is near 2.9%.
PRMT1 inh = PRMT1 (human) inhibition, primary screen | Q99873 | recombinant PRMT1, activity-based probe fluorescence polarization | inhibition, % at 2.79 µM | actives 1.3% (n = 370,000) | AID 652257;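 active = inhibition above about 21% made by adding two undisclosed values, limit read from the data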
ABHD4 inh = inhibitors of mouse ABHD4. Q8VD66. purified mABHD4, FP-Rh probe fluorescence polarization. inhibition, % at 8.92 µM. actives 0.54% (n = 370,000). AID 720543;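 active = inhibition exceeding the mean over every tested compound plus 3 SD, cut at about 30% in these data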;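 note: 0% = plate median of compound wells and 100% = S159A mutant with DMSO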
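System: mouse ABHD4 enzyme, wild type / Medium: HEPES pH 7.0, NaCl, Pluronic buffer / Reagent: FP-Rh activity-based fluorescent probe / Control set: S159A mutant high control, sample median low control / Detection: fluorescence polarization with parallel and perpendicular emission, 525/598 nm / Schedule: 45 min + 60 min at 25 °C / Compound dosing: 8.92 µM, single dose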
HTRA1 inhibitor = blocks human HTRA1 serine peptidase; inhibition, % at 5.96 µM; recombinant HTRA1, FP-rhodamine activity-based probe, fluorescence polarization; Q92743; actives 0.5% (n = 340,000); AID 504803; in the data active = inhibition above about 36%;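 note: 0% = enzyme with DMSO and 100% = wells lacking enzyme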
TCR-CD3 inh = blocks the human TCR-CD3 interaction; TAMRA-labeled TCR probe fluorescence, biochemical; inhibition, % at 9.4 µM; AID 651800; actives 0.37% (n = 360,000); in the data active = inhibition above about 19%;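 note: recombinant mutant TCR 2C K166C tagged with TAMRA read by polarization; 0% = receptor in buffer alone and 100% = receptor with positive control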
SIAE inh = human SIAE inhibition, primary screen | Q9HAT2 | SIAE FP-Rh probe binding, fluorescence polarization | inhibition, % at 9.66 µM | actives 0.69% (n = 370,000) | AID 1053197;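 active = inhibition above a cutoff: mean of compounds within the control limits plus 3 SD of those, cut at about 17% in these data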;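 note: 0% = plate median of compound wells and 100% = probe without SIAE protein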
PAD4 inh = blocks human protein arginine deiminase 4 | Q9UM07 | recombinant PAD4, RCA probe fluorescence polarization | inhibition, % at 6.36 µM | actives 0.41% (n = 330,000) | AID 485272;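 active = percent inhibition above a cutoff equal to the mean of all tested compounds plus 3 SD, cut at about 15% in these data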;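 note: 0% = PAD4 with RCA probe and DMSO and 100% = probe without PAD4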
An asterisk follows results filed as active; . = no result given.

SMILES	PRMT1 inh	ABHD4 inh	HTRA1 inhibitor	TCR-CD3 inh	SIAE inh	PAD4 inh
Cc1ccc(Oc2coc3cc(OC(=O)c4cccs4)ccc3c2=O)cc1	0	-10	70*	4	-9	1
COc1cc(/C=C2\SC(=O)N(c3ccc(Cl)cc3)C2=O)cc([N+](=O)[O-])c1O	2	37*	10	-4	8	.
O=C(O)/C=C\C(=O)Nc1ccccc1C(=O)N1CCN(c2ccc(Cl)cc2)CC1	24*	-4	3	-4	-1	4
CCC(C)(C)n1nnnc1C(c1ccc(O)c(OC)c1)N1CCc2ccccc2C1 (stereo not given)	23*	0	1	-2	2	3
Cn1c(NC(=O)c2ccccc2)nc(Cc2ccccc2)c1Cc1ccccc1	-11	10	.	.	-4	.
COc1ccc(-c2cc(NC(=O)Cc3c[nH]c4ccccc34)ccc2Nc2cccnc2)cc1F	2	29	.	-8	14	.
C[C@H](O)[C@@H]1CN2CCc3c([nH]c4c(-c5ccc6c(c5)OCO6)cccc34)[C@@H]2C[C@@H]1N(C)C(=O)c1ccccc1F	1	1	.	.	-3	.
Cc1coc2c1C(=O)C(=O)c1c-2ccc2c(C)cccc12	.	.	40*	.	.	-4
COc1cc(/C=N/NC(=O)c2cccc([N+](=O)[O-])c2)ccc1OCc1ccc(C)cc1	-1	-5	-5	-3	-2	1
COc1ccc(Cn2cc(CN3[C@@H](Cc4ccccc4)COc4cc(Br)ccc4S3(=O)=O)nn2)cc1	2	2	.	.	-5	.
CCC(=O)N(Cc1ccco1)c1nc(C(=O)Nc2ccc(Cl)cc2)c(C)s1	21*	-31	-73	2	-23	-6
COc1ccc(C(CC(=O)c2ccc(C)cc2)Sc2ccccc2N)cc1 (stereo not given)	24*	-2	-17	-7	0	.
CCOc1cc(/C=C2\C(=O)N(c3ccc(C(N)=O)cc3)N=C2C)ccc1OC(=O)c1cccs1	.	.	22	.	.	27*
O=[N+]([O-])c1ccc(C(=S)N2CCCC2)cc1	7	5	-3	1	-5	-2
O=C1c2nc3cc(-c4ccco4)[nH]n3c(=O)c2CN1C1CCCCC1	23*	28	.	-1	0	-3
COc1cc(C2Nc3cccc4cccc(c34)N2)ccc1O	7	0	21	-10	54*	-5
CC(=O)c1cnc(-c2ccccc2Cl)s1	-2	5	2	12	-4	-4
COc1cccc(-c2noc(Cn3nc(C)c([N+](=O)[O-])c3C)n2)c1	23*	-7	-13	7	2	1
Nc1n[nH]c(N)c1N=Nc1ccc(F)cc1	-9	2	-10	0	0	-1
CCOC(=O)c1c[nH]n(-c2ccccc2)c1=O	-7	10	2	4	12	3
CCSc1nc2c(c(=O)[nH]1)C(c1ccc(C)cc1)C1=C(CCCC1=O)N2 (stereo not given)	4	-8	9	1	-8	0
Cc1ccc(-c2csc3ncn(-n4c(C)ccc4C)c(=O)c23)o1	24*	5	-6	6	-5	-2
COC(=O)C1CSC(C(=O)OC)N1C(=O)Nc1c(C)cccc1C (stereo not given)	0	2	2	5	0	-2
O=C(CSc1nnc(C2COc3ccccc3O2)o1)N1CCCC1 (stereo not given)	23*	-9	8	0	-7	0
COc1ccccc1/C=C/C=C1\Oc2c(ccc(O)c2CN2CCN(CCO)CC2)C1=O	11	8	-8	0	2	0
SMILES	PRMT1 inh	ABHD4 inh	HTRA1 inhibitor	TCR-CD3 inh	SIAE inh	PAD4 inh
O=C(CN1C(=O)S/C(=C\c2ccccc2Cl)C1=O)NCCCn1ccnc1	24*	20	-4	2	3	-5
C#CCN1CC(N(C)CCOC(=O)CC2C=CCC2)CS1(=O)=O (stereo not given)	3	-5	.	.	-1	.
COC(=O)C1=C(C)N(C)C(=NCC2CC2)NC1c1cccc(C(F)(F)F)c1 (stereo not given)	5	3	.	-1	-7	.
COc1ccc2cc(C(=O)N/N=C/c3sc4ccccc4c3O)ccc2c1	25*	3	31	-10	1	-13
Cc1ccc(/C=C2\SC(=S)N(CCC(=O)NNC(=O)c3ccc(O)cc3)C2=O)cc1	1	-44	-116	0	-213	-15
CN(C)c1ccc(S(=O)(=O)N2CCCCC2)cc1NC(=O)C1CSC2(C)CCC(=O)N12 (stereo not given)	-4	1	5	0	-5	2
